Results from ChEMBL document CHEMBL1123502, “Synthesis of [[(naphthalenylmethoxy)- and [[(quinolinylmethoxy)phenyl]amino]oxoalkanoic acid esters. A novel series of leukotriene D4 antagonists and 5-lipoxygenase inhibitors” (J Med Chem, 1986).

How the values were obtained:
Format in all cases: functional
Cavia porcellus [1] = species on record: Cavia porcellus; experiment: Compound was evaluated for its effect on LTD4-induced contraction of guinea pig trachea
Method in brief: (§1)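 Isolated guinea pig tracheal spiral strips were contracted with LTC4 or LTD4, with antagonist at 3×10^-6 M versus untreated control. Responses are expressed as percentage of the tissue's maximal response to carbachol (1 mM). Potency is given as -log of the agonist concentration (M) giving a half-maximal response. pKB = -log([B]/(dose ratio - 1)), where dose ratio = treated ED50 ÷ control ED50. Control vs treated compared by unpaired Student's t test.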

Cavia porcellus [2] = species on record: Cavia porcellus; experiment: Compound was evaluated for its effect on LTC4-induced contraction of guinea pig trachea. percentage of maximal response of tissue to carbachol; method in brief: as §1
Cavia porcellus [3] = species on record: Cavia porcellus; experiment: Compound was evaluated for its effect on LTD4-induced contraction of guinea pig trachea. percentage of maximal response of tissue to carbachol; method in brief: as §1
Cavia porcellus [4] = species on record: Cavia porcellus; experiment: Compound was evaluated for its effect on LTC4-induced contraction of guinea pig trachea; method in brief: as §1

Compound: CCCc1c(OCCCCc2nnn[nH]2)ccc(C(C)=O)c1O [TOMELUKAST]
- -Log ED50 (Cavia porcellus [1]): 7.49
- pKB (Cavia porcellus [1]): 5.63
- Max contractility (Cavia porcellus [2]): 73%
- Max contractility (Cavia porcellus [3]): 57%
- -Log ED50 (Cavia porcellus [4]): 7.47
- pKB (Cavia porcellus [4]): 5.74
